# Screening results (PubChem BioAssay)
# Rows were chosen to be rich in hits. Some 3.7% of all compounds tested hit in one or more screens of this group.
# KCNQ1 pot – potentiators or activators of human KCNQ1 potassium channel; P51787; CHO-K1 KCNQ1, thallium flux FluxOR fluorescence; active compounds read high; B-score at 10 µM; hit rate 0.35% among 310,000; AID 2648;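 active means fluorescence ratio B-score, a plate-corrected score, at least three library SD, with initial intensity B-score within 5 SD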
#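 Doses: Single concentration per compound, DMSO matched to controls | Test system: KCNQ1-transfected CHO-K1 cells | Timing: 90 min dye loading and 20 min compound exposure, both at room temperature | Measured by: Kinetic FluxOR thallium fluorescence, 10-s 1-Hz baseline, 110-s post-stimulus read | Medium: Assay buffer with matched DMSO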
# hERG rescue – compounds protecting human hERG from proarrhythmic drug block; Q12809; CHO-hERG, FluxOR thallium flux, dofetilide IC70 present; activation (rescue from dofetilide block), less the hit threshold, % at 10 µM; hit rate 0.51% among 310,000;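 active means activation above the mean of controls blocked by dofetilide plus 5 SD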;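 further: thallium influx through hERG after potassium depolarization seen as dye fluorescence rise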
# KCNQ1 inh – inhibitors of human KCNQ1 potassium channel; P51787; CHO-K1 KCNQ1, FluxOR thallium flux fluorescence; active compounds read high; B-score at 10 µM; hit rate 1.3% among 310,000; AID 2642;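 active means compounds whose thallium flux B-score, printed positive for inhibition, exceeds three library SD while starting fluorescence stays within three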;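 further: channel opened by potassium depolarization with thallium stimulus after 20 min compound exposure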
# KCNK3 block – human KCNK3 channel inhibition, primary screen; O14649; CHO-KCNK3 thallium flux, FluxOR fluorescence; active compounds read low; B-score at 10 µM; hit rate 0.84% among 340,000; AID 602410;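 active means B-score under library mean minus 4 SD, starting fluorescence ratio at most library mean plus 5 SD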;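 further: more negative B-score means stronger inhibition of thallium flux through KCNK3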
# Kir21 inh – Kir2.1 (mouse) channel inhibition; HEK293-Kir2.1, FluxOR thallium flux fluorescence; active compounds read low; P35561; hit rate 0.85% among 310,000; B-score at 10 µM; AID 1672;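 active means fluorescence ratio B-score at or below minus 3 SD of library scores, with starting-brightness B-score within 2 SD, cut at about -4.2 in these data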;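 further: channel flux triggered by added potassium and thallium sulfate stimulus; B-score of peak minus minimum fluorescence over baseline after thallium stimulus; more negative B-score means stronger Kir2.1 block with less thallium influx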
# KCNK9 block – inhibitors of human KCNK9 two-pore domain potassium channel. B-score at 10 µM. hit rate 1.2% among 310,000. HEK293 KCNK9, FluxOR thallium flux fluorescence; active compounds read low. Q9NPC2;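 active means ratio B-score over 3 SD below the library mean, with starting fluorescence within 5 SD of its mean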;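 further: negative B-score means less thallium flux so channel inhibition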
# Target sequence (Q9NPC2 whole entry, looked up, the tested form may be a part): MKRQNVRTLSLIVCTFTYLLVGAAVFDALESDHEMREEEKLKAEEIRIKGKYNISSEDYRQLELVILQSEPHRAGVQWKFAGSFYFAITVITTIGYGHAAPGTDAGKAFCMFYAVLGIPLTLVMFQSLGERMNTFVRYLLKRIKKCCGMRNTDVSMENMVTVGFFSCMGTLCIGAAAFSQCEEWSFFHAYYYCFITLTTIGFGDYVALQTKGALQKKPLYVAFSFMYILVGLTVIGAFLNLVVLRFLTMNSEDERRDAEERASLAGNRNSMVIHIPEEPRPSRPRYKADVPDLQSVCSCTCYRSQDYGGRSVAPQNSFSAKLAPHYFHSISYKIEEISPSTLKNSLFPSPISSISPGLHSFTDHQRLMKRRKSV
# KCNK9 inh conf – human KCNK9 inhibitor confirmation. shares compounds with KCNK9 block. inhibition, % at 10 µM. HEK293 KCNK9 cells, FluxOR thallium flux fluorescence. hit rate 43% among 4,900;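 active means thallium signal inhibited by more than 5 SD of the compound-free buffer control wells, on both duplicate plates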;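 further: 0% = assay buffer control wells without compound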
# Kir21 sel – mouse Kir2.1 off-target activity of KCNK9 modulators | AID 492993 | inhibition, % at 10 µM | shares compounds with KCNK9 block | hit rate 4% among 4,900 | Kir2.1 cells, FluxOR thallium flux fluorescence;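 active means thallium signal drop more than 5 SD beyond the mean of the no-compound control wells, seen in both duplicate plates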;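 further: signal is fluorescence rise after thallium addition divided by baseline fluorescence; plate controls were assay buffer only for no effect and full block by chlorpromazine control for full effect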
# KCNK9 uninduced – non-induced cell nonspecific activity of KCNK9 modulators. shares compounds with KCNK9 block. non-induced KCNK9-HEK293, FluxOR thallium flux. inhibition, % at 10 µM. hit rate 40% among 4,900. AID 492997;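 active means thallium signal drop beyond 5 SD of the untreated control mean, on both duplicate plates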;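 further: plate controls were buffer only IC0 wells for no effect and SID17386958 at its maximal inhibitory level for full effect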
# KCNK3 confirm – human KCNK3 channel inhibition, confirmation assay; shares compounds with KCNK3 block; CHO-KCNK3 thallium flux, FluxOR fluorescence; 0% buffer, 100% carvedilol maximal block; ratio percent of control, % at 10 µM; hit rate 99% among 2,400;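 active means ratio percent of control, averaged over triplicates, above buffer control mean plus 5 SD, cut at about 64% in these data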;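 further: ratio is the fluorescence rise from min to max over baseline after thallium stimulus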
# KCNK3 uninduced – activity in cells without induced KCNK3 expression | shares compounds with KCNK3 block | thallium flux ratio (lower = more inhibition) at 10 µM | non-induced KCNK3 parental cells, FluxOR thallium flux; active compounds read low | hit rate 40% among 2,400;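 active means thallium flux ratio, averaged over three wells, more than 5 SD below the buffer control mean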;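 further: host cells are CHO cells without KCNK3 induction; ratio is peak minus trough fluorescence over baseline then normalized to buffer controls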
# Active calls of the source: *; i = inactive; . = no result shown.
SMILES,KCNQ1 pot,hERG rescue,KCNQ1 inh,KCNK3 block,Kir21 inh,KCNK9 block,KCNK9 inh conf,Kir21 sel,KCNK9 uninduced,KCNK3 confirm,KCNK3 uninduced
COc1ccc(CN2C(=O)CSCC2=O)cc1OC,i,-6,i,i,0.25,i,.,.,.,.,.
CCCN(CCC)c1nc(C#N)nc(N(CCC)CCC)n1,i,-19,i,-11*,-0.91,i,.,.,.,102*,i
COc1ccc(CN(C)C(C)C(=O)Nc2cccc3ccccc23)cc1 (centres undefined),i,-11,i,-9.7*,-0.06,i,.,.,.,121*,0.16*
CCOC(=O)c1c(-c2cccc([N+](=O)[O-])c2)csc1NC(=O)C1CCCCC1,i,-3,i,i,-0.8,i,.,.,.,.,.
Cc1nn(-c2ccccc2)c2nc(C(F)(F)F)[nH]c(=O)c12,i,-1,i,i,1.3,i,.,.,.,.,.
CCOC(=O)N1CCN(c2ncnc3scc(-c4ccc(Cl)cc4)c23)CC1,i,-4,i,i,0.9,i,.,.,.,.,.
COc1ccccc1C1CCN(c2cc(O)ccc2[N+](=O)[O-])CC1,i,-13,11*,-10*,-0.04,-11*,55%*,i,44%*,111*,i
O=C(CN1C(=O)NC2(CCc3ccccc32)C1=O)Nc1ccccc1Cl (centres undefined),.,.,.,i,.,.,.,.,.,.,.
CC(Oc1ccc(Cl)cc1)c1ccnn1S(=O)(=O)c1ccccc1 (centres undefined),i,-8,i,-9.9*,-2.8,-11*,37%*,52%*,60%*,100*,0.14*
N#CC(c1ccc(F)cc1)c1ccc(C(=O)c2ccc(F)cc2)cc1 (centres undefined),i,-7,i,-10*,-1.6,-9.7*,49%*,i,34%*,120*,i
Cc1ccc(NC(=O)c2cc(C(=O)Nc3ccc(C)cc3)n(C)n2)cc1,i,-6,i,i,0.65,i,.,.,.,.,.
O=C(CC1CCCC1)N1CCCC(Nc2ccc(F)cc2)C1 (centres undefined),i,-10,i,i,-3.5,i,i,i,i,.,.
COc1ccc(C2c3[nH]c4ccccc4c3CCN2Cc2cccn2-c2ncccn2)cc1C (centres undefined),i,-20,i,-13*,0.97,-18*,54%*,i,36%*,131*,0.14*
CC(C)=C(NC(=O)c1ccccc1)C(=O)Nc1ccc(C(=O)O)cc1,i,-9,i,i,0.02,i,.,.,.,.,.
CC1=NN(c2nc(-c3ccc(C)cc3)cs2)C(=O)C1N=Nc1cccc(O)c1 (centres undefined),i,-20,i,i,-0.71,i,.,.,.,.,.
Cc1ccc(S(=O)(=O)N2CCC(=O)N(CCOCc3cccc(C)c3)CC2)cc1,i,-10,i,i,-1.7,i,i,i,i,.,.
Cc1cc(C)c2nc(-c3cccnc3)cc(C(=O)NC(C)c3cnn(C)c3C)c2c1 (centres undefined),i,-18,i,-9.2*,-2.6,i,.,.,.,111*,0.16*
O=C(N/N=C/C(Br)=C/c1ccccc1)c1ccccc1F,i,3,i,-9.4*,1.8,-9.2*,28%*,i,i,98*,i
CC1CCCN(CCOCCOc2ccc(Br)cc2Cl)C1 (centres undefined),i,-10,i,i,-1.3,i,.,.,.,.,.
CCC(C)(C)n1nnnc1CN(Cc1ccc(Cl)cc1)Cc1ccco1,i,-16,i,i,-5.1*,-11*,54%*,i,40%*,126*,0.16*
COc1ccccc1CC(=O)N(Cc1ccccc1)c1cccc(C)c1,i,-11,i,-12*,-2,i,.,.,.,103*,0.15*
CC(c1cccs1)N(Cc1ccco1)C(=S)Nc1ccccc1Cl (centres undefined),i,-21,i,-9*,0.06,i,.,.,.,107*,i
O=C(CC(CC(=O)c1ccccc1)c1ccccc1)c1ccccc1,i,-10,i,-11*,0.83,-12*,36%*,i,34%*,110*,i
O=C(COC(=O)c1ccccc1NC(=O)c1ccccc1)c1ccc([N+](=O)[O-])cc1,i,-7,i,-9.6*,-0.73,-14*,73%*,i,34%*,104*,i
Cc1nc(C)n(CCNC(=O)c2ccco2)n1,i,-8,i,i,0.69,i,.,.,.,.,.
SMILES,KCNQ1 pot,hERG rescue,KCNQ1 inh,KCNK3 block,Kir21 inh,KCNK9 block,KCNK9 inh conf,Kir21 sel,KCNK9 uninduced,KCNK3 confirm,KCNK3 uninduced
Cc1cc(C)c2c(N)c(C(=O)c3ccc(Cl)c(Cl)c3)sc2n1,i,-13,i,i,0,i,.,.,.,.,.
CSc1nc2ccc(NS(=O)(=O)c3ccc(Br)s3)cc2s1,i,-19,6*,-11*,-2.8,-8.3*,35%*,i,i,127*,0.13*
Cc1cc(NC(=O)CSc2cc(Cl)ccc2Cl)n(-c2ccccc2)n1,i,-22,i,-9.6*,-2.2,-10*,48%*,i,i,127*,0.14*
Cc1ccc(C(=O)NCc2ccc(N3CCN(C(=O)OC(C)(C)C)CC3)cc2)cc1,i,-16,i,i,-0.82,i,i,i,i,.,.
COC(=O)c1ccccc1NC(=O)c1ccc(COc2cc(C)cc(C)c2)o1,i,-7,i,-9.5*,1,i,.,.,.,87*,i
COc1cc(CN2CCC(C(=O)NCC(C)(C)CN(C)C)CC2)ccc1OCc1ccccc1,i,-6,i,i,-0.01,i,.,.,.,.,.
CC1CN(S(=O)(=O)c2cc(C(=O)NC(C)c3cccnc3)ccc2Cl)CC(C)O1 (centres undefined),.,.,.,i,.,.,.,.,.,.,.
COc1ccc(OC)c(S(=O)(=O)NCc2cn3c(C)csc3n2)c1,i,-8,i,i,0.56,i,.,.,.,.,.
